# Measured values reported in ChEMBL document CHEMBL3227988, “Synthesis and antiviral activities of arabinofuranosyl-5-ethylpyrimidine nucleosides. Selective antiherpes activity of 1-(beta-D-arabinofuranosyl)-5-ethyluracil” (J Med Chem, 1979).
# Active and inactive are the calls of the source. The calls are words filed in the database; no cut-off is given here.
# Tests used:
# [1] = system: Human alphaherpesvirus 2; experiment: Antiviral activity against Herpes simplex virus-2 LYONS infected in primary rabbit kidney cells assessed as inhibition of virus-induced cytopathogenicity at 200 ug/ml treated immediately after virus adsorption measured 2 to 3 days after virus infection; assay type: functional, organism-based
# [2] = system: Human alphaherpesvirus 2; experiment: Antiviral activity against Herpes simplex virus-2 196 infected in primary rabbit kidney cells assessed as inhibition of virus-induced cytopathogenicity at 200 ug/ml treated immediately after virus adsorption measured 2 to 3 days after virus infection; assay type: functional, organism-based
# [3] = system: Human alphaherpesvirus 1; experiment: Antiviral activity against Herpes simplex virus-1 KOS infected in primary rabbit kidney cells assessed as inhibition of virus-induced cytopathogenicity at 200 ug/ml treated immediately after virus adsorption measured 2 to 3 days after virus infection; assay type: functional, organism-based
# [4] = system: Human alphaherpesvirus 1; experiment: Antiviral activity against Herpes simplex virus-1 KOS infected in human skin fibroblast cells assessed as inhibition of virus-induced cytopathogenicity at 200 ug/ml treated immediately after virus adsorption measured 2 to 3 days after virus infection; assay type: functional, organism-based
# [5] = Antimetabolic activity against primary rabbit kidney cells assessed as inhibition of [2-14C]dUrd incorporation into DNA after 16 hrs; assay type: ADME, cell-based, Oryctolagus cuniculus
# Procedure, shortened: (§1)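 Compound added to primary rabbit kidney cell cultures together with the radiolabeled DNA precursor. Input per 10^? cells: [methyl-3H]dThd 0.12 μCi/0.01 nmol, [2-14C]dUrd 14 μCi/250 nmol. Incorporation measured after 16 h incubation. Value is the concentration giving 50% inhibition of precursor incorporation.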
# [6] = system: Human alphaherpesvirus 1; experiment: Antiviral activity against Herpes simplex virus-1 KOS infected in primary rabbit kidney cells assessed as inhibition of virus-induced cytopathogenicity treated immediately after virus adsorption measured 2 to 3 days after virus infection; assay type: functional; conditions: Human alphaherpesvirus 1, KOS
# [7] = system: Human alphaherpesvirus 1; experiment: Antiviral activity against Herpes simplex virus-1 KOS infected in human skin fibroblast cells assessed as inhibition of virus-induced cytopathogenicity treated immediately after virus adsorption measured 2 to 3 days after virus infection; assay type: functional; conditions: Human alphaherpesvirus 1, KOS
# [8] = Antimetabolic activity against primary rabbit kidney cells assessed as inhibition of [methyl-3H]dThd incorporation into DNA after 16 hrs; assay type: ADME, cell-based, Oryctolagus cuniculus; procedure, shortened: as §1
# [9] = system: Vesicular stomatitis virus; experiment: Antiviral activity against Vesicular stomatitis virus infected in primary rabbit kidney cells assessed as inhibition of virus-induced cytopathogenicity treated immediately after virus adsorption measured 2 to 3 days after virus infection; assay type: functional
# [10] = system: Human alphaherpesvirus 2; experiment: Antiviral activity against Herpes simplex virus-2 LYONS infected in primary rabbit kidney cells assessed as inhibition of virus-induced cytopathogenicity treated immediately after virus adsorption measured 2 to 3 days after virus infection; assay type: functional; conditions: Human alphaherpesvirus 2, LYONS
# [11] = system: Human alphaherpesvirus 2; experiment: Antiviral activity against Herpes simplex virus-2 196 infected in primary rabbit kidney cells assessed as inhibition of virus-induced cytopathogenicity treated immediately after virus adsorption measured 2 to 3 days after virus infection; assay type: functional; conditions: Human alphaherpesvirus 2, 196
# [12] = Antiviral index, ratio of minimal toxic dose require to inhibit cellular DNA synthesis in primary rabbit kidney cells by 50% to minimal effective dose require to inhibit HSV1 KOS cytopathogenicity; assay type: toxicity, cell-based
# Procedure, shortened: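 Ratio of two doses. Numerator: dose inhibiting cellular DNA synthesis by 50%, measured as dThd or dUrd incorporation over 16 h. Denominator: minimal dose inhibiting HSV-1 KOS cytopathogenicity. For the CPE assay, virus input was 100 CCID50 per culture and compound was added right after adsorption. CPE was scored once untreated infected controls reached full CPE, generally at 2-3 days.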
# [13] = system: Human alphaherpesvirus 1; experiment: Antiviral activity against Herpes simplex virus-1 KOS infected in primary rabbit kidney cells assessed as log reduction in virus yield at 100 ug/ml treated immediately after virus adsorption measured 24 to 48 hrs after virus infection; assay type: functional
# [14] = system: Vaccinia virus; experiment: Antiviral activity against Vaccinia virus infected in primary rabbit kidney cells assessed as growth inhibition at 100 ug/ml treated immediately after virus adsorption measured 24 to 48 hrs after virus infection; assay type: functional, organism-based; conditions: Orthopoxvirus vaccinia
Structure (SMILES),inhibition [1],inhibition [2],inhibition [3],inhibition [4],MIC [5],MIC [6],MIC [7],MIC [8],MIC [9],MIC [10],MIC [11],selectivity ratio [12],log10PFU/ml [13],inhibition [14]
CCc1cn([C@H]2O[C@H](CO)[C@@H](O)[C@@H]2O)c(=O)nc1N,inactive,inactive,inactive,inactive,–,–,–,–,–,–,–,–,–,–
O=c1ccn([C@@H]2O[C@H](CO)[C@@H](O)[C@@H]2O)c(=O)[nH]1 [ARAURIDINE],–,–,–,–,> 400 µg/mL,20 µg/mL,20 µg/mL,300 µg/mL,> 200 µg/mL,20 µg/mL,20 µg/mL,–,–,–
CCc1cn([C@@H]2O[C@H](CO)[C@@H](O)[C@@H]2O)c(=O)nc1N,–,–,–,–,> 200 µg/mL,100 µg/mL,20 µg/mL,–,> 200 µg/mL,–,–,–,–,–
Nc1ccn([C@@H]2O[C@H](CO)[C@@H](O)[C@@H]2O)c(=O)n1 [CYTARABINE],–,–,–,–,0.05 µg/mL,0.03 µg/mL,0.02 µg/mL,0.1 µg/mL,4 µg/mL,0.04 µg/mL,0.03 µg/mL,–,–,–
CCc1cn([C@@H]2O[C@H](CO)[C@@H](O)[C@@H]2O)c(=O)[nH]c1=O,–,–,–,–,> 200 µg/mL,2 µg/mL,2 µg/mL,> 200 µg/mL,> 200 µg/mL,10 µg/mL,20 µg/mL,> 100,>3,inactive
CCc1cn([C@H]2O[C@H](CO)[C@@H](O)[C@@H]2O)c(=O)[nH]c1=O,inactive,inactive,inactive,inactive,–,–,–,–,–,–,–,–,–,–
Cc1cn([C@@H]2O[C@H](CO)[C@@H](O)[C@@H]2O)c(=O)[nH]c1=O,–,–,–,–,300 µg/mL,0.2 µg/mL,0.1 µg/mL,300 µg/mL,> 200 µg/mL,0.3 µg/mL,0.4 µg/mL,–,–,–
